According to ChEMBL document CHEMBL1131317, “Antitumor agents. 181. Synthesis and biological evaluation of 6,7,2',3',4'-substituted-1,2,3,4-tetrahydro-2-phenyl-4-quinolones as a new class of antimitotic antitumor agents” (J Med Chem, 1998):
Converted amounts (≈) assume the structure as drawn.

Columns and labels:
[1] = molecular target: Tubulin (Bos taurus, UniProt Q6B856+Q862L2+Q862F3); test: Inhibition of bovine brain tubulin polymerization (ITP).
[2] = test system: A549; test: Cytotoxicity against human lung carcinoma cells (A-549) using SRB assay.; format: functional; conditions: read-out: ED50 (the source's name)
Procedure, shortened: (§1)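 Cells grown at 37 °C in RPMI-1640 with 10% FBS and 100 µg/mL kanamycin, humidified 5% CO2. Seeding density set per line so control A562 reads 1-2.5. Drug given from DMSO stocks, final DMSO ≤2% (v/v), for 3 days. SRB stain, absorbance at 562 nm. […] Triplicates.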

[3] = test system: MCF7; test: Cytotoxicity against human breast cancer cells (MCF-7) using SRB assay.; format: functional; conditions: read-out: ED50 (the source's name); procedure, shortened: as §1
[4] = test system: KB; test: Cytotoxicity against human epidermoid carcinoma of the nasopharyngeal cells (KB) using SRB assay.; format: functional; conditions: read-out: ED50 (the source's name); procedure, shortened: as §1
[5] = test system: SK-MEL-2; test: The compound was tested for the cytotoxicity for the cell lines of human melanoma cancer (SKMEL-2) using SRB assay.; format: functional; conditions: read-out: ED50 (the source's name); procedure, shortened: as §1
[6] = test system: HCT-8; test: Cytotoxicity against human ileocecal carcinoma cells (HCT-8) using SRB assay.; format: functional; conditions: read-out: ED50 (the source's name); procedure, shortened: as §1
[7] = test system: CAKI-1; test: Cytotoxicity against human renal cancer cells (CAKI-1) using SRB assay.; format: functional; conditions: read-out: ED50 (the source's name); procedure, shortened: as §1
[8] = molecular target: T1, Tubulin (Bos taurus) (UniProt Q6B856+Q862L2+Q862F3); test: The compound was tested for the % inhibition of [3H]colchicine binding to bovine brain tubulin at a concentration of 1 uM
Procedure, shortened: (§2)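 [3H]colchicine at 5 µM incubated with 1 µM tubulin. Inhibitor present at the stated concentration (5 or 1 µM). Result given as % inhibition of colchicine binding ± SD.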

[9] = molecular target: T1, Tubulin (Bos taurus); test: % inhibition of [3H]colchicine binding to bovine brain tubulin at a concentration of 5 uM; procedure, shortened: as §2

| SMILES | IC50 [1] | EC50 [2] | EC50 [3] | EC50 [4] | EC50 [5] | EC50 [6] | EC50 [7] | inhibition [8] | inhibition [9] |
| --- | --- | --- | --- | --- | --- | --- | --- | --- | --- |
| O=C1CC(c2ccccc2)Nc2ccccc21 (configuration not stated) [Aza-flavanone] | 2700 nM | 0.013 µg/mL (≈ 0.0582 µM) | 0.13 µg/mL (≈ 0.582 µM) | 0.07 µg/mL (≈ 0.314 µM) | 0.13 µg/mL (≈ 0.582 µM) | 0.013 µg/mL (≈ 0.0582 µM) | 0.013 µg/mL (≈ 0.0582 µM) |  |  |
| COc1cccc([C@H]2CC(=O)c3ccccc3N2)c1 | 7200 nM | 0.5 µg/mL (≈ 1.97 µM) | 0.6 µg/mL (≈ 2.37 µM) | 0.5 µg/mL (≈ 1.97 µM) |  | 0.5 µg/mL (≈ 1.97 µM) | 3.8 µg/mL (≈ 15 µM) |  |  |
| COc1cccc([C@H]2CC(=O)c3cc4c(cc3N2)OCO4)c1 | 2300 nM | 0.09 µg/mL (≈ 0.303 µM) | 0.12 µg/mL (≈ 0.404 µM) | 0.07 µg/mL (≈ 0.235 µM) |  | 0.08 µg/mL (≈ 0.269 µM) | 0.25 µg/mL (≈ 0.841 µM) |  |  |
| COc1cccc([C@@H]2C/C(=N\NC(=O)C(=O)NC(C)c3ccccc3)c3cc4c(cc3N2)OCO4)c1 (some centres not stated) | > 40000 nM | 2.4 µg/mL (≈ 4.93 µM) | 3 µg/mL (≈ 6.17 µM) | 1.8 µg/mL (≈ 3.7 µM) |  | 1 µg/mL (≈ 2.06 µM) | 12.5 µg/mL (≈ 25.7 µM) |  |  |
| COc1cccc([C@H]2C/C(=N\NC(=O)C(=O)NC(C)c3ccccc3)c3cc4c(cc3N2)OCO4)c1 (some centres not stated) | > 40000 nM | 11.5 µg/mL (≈ 23.6 µM) | 6.3 µg/mL (≈ 12.9 µM) | 12 µg/mL (≈ 24.7 µM) |  | 1.5 µg/mL (≈ 3.08 µM) | > 25 µg/mL |  |  |
| COc1cccc(-c2cc(O)c3ccccc3n2)c1 | 1500 nM |  |  |  |  |  |  |  |  |
| O=C1C[C@H](c2ccccc2F)Nc2cc3c(cc21)OCO3 | 12000 nM | 0.6 µg/mL (≈ 2.1 µM) | 0.85 µg/mL (≈ 2.98 µM) | 0.43 µg/mL (≈ 1.51 µM) |  | 0.5 µg/mL (≈ 1.75 µM) | 1.25 µg/mL (≈ 4.38 µM) |  |  |
| COc1cccc(C2CC(=O)c3cc(N4CCCC4)ccc3N2)c1 (configuration not stated) | 660 nM | 0.01 µg/mL (≈ 0.031 µM) | 0.11 µg/mL (≈ 0.341 µM) | 0.008 µg/mL (≈ 0.0248 µM) | 0.016 µg/mL (≈ 0.0496 µM) | 0.016 µg/mL (≈ 0.0496 µM) | 0.008 µg/mL (≈ 0.0248 µM) | 63% | 91% |
| COc1cccc(-c2cc(O)c3cc4c(cc3n2)OCO4)c1 | 740 nM |  |  |  |  |  |  |  | 33% |
| COc1cccc(C2CC(=O)c3cc4c(cc3N2)OCO4)c1 (configuration not stated) | 820 nM | 0.04 µg/mL (≈ 0.135 µM) | 0.04 µg/mL (≈ 0.135 µM) | 0.02 µg/mL (≈ 0.0673 µM) | 0.06 µg/mL (≈ 0.202 µM) | 0.04 µg/mL (≈ 0.135 µM) | 0.06 µg/mL (≈ 0.202 µM) |  | 60% |
| COc1cccc([C@H]2C/C(=N\NC(=O)C(=O)NC(C)c3ccccc3)c3ccccc3N2)c1 (some centres not stated) | > 40000 nM | > 25 µg/mL | > 25 µg/mL | > 25 µg/mL |  | > 25 µg/mL | > 25 µg/mL |  |  |
| O=C1CC(c2cccc(Cl)c2)Nc2ccc(N3CCCC3)cc21 (configuration not stated) | 760 nM | 0.09 µg/mL (≈ 0.275 µM) | 0.31 µg/mL (≈ 0.949 µM) | 0.05 µg/mL (≈ 0.153 µM) | 0.08 µg/mL (≈ 0.245 µM) | 0.09 µg/mL (≈ 0.275 µM) | 0.95 µg/mL (≈ 2.91 µM) | 63% | 89% |
| O=C1CC(c2ccc(F)cc2)Nc2cc3c(cc21)OCO3 (configuration not stated) | 2000 nM | 1 µg/mL (≈ 3.51 µM) | 0.4 µg/mL (≈ 1.4 µM) | 0.3 µg/mL (≈ 1.05 µM) | 0.2 µg/mL (≈ 0.701 µM) | 0.4 µg/mL (≈ 1.4 µM) | 0.8 µg/mL (≈ 2.8 µM) |  |  |
| COc1cccc([C@@H]2CC(=O)c3cc4c(cc3N2)OCO4)c1 | 690 nM | 0.03 µg/mL (≈ 0.101 µM) | 0.03 µg/mL (≈ 0.101 µM) | 0.02 µg/mL (≈ 0.0673 µM) |  | 0.02 µg/mL (≈ 0.0673 µM) | 0.25 µg/mL (≈ 0.841 µM) |  | 67% |
| CC(NC(=O)C(=O)N/N=C1\C[C@H](c2ccccc2F)Nc2cc3c(cc21)OCO3)c1ccccc1 (some centres not stated) | > 40000 nM | 9 µg/mL (≈ 19 µM) | 25 µg/mL (≈ 52.7 µM) | 10 µg/mL (≈ 21.1 µM) |  | 9 µg/mL (≈ 19 µM) | 18 µg/mL (≈ 37.9 µM) |  |  |
| COc1cc2c(c(OC)c1OC)-c1ccc(OC)c(=O)cc1[C@@H](NC(C)=O)CC2 [COLCHICINE] |  | 0.002 µg/mL (≈ 0.00501 µM) | > 0.4 µg/mL | 0.002 µg/mL (≈ 0.00501 µM) | 0.008 µg/mL (≈ 0.02 µM) | 0.016 µg/mL (≈ 0.0401 µM) | 0.4 µg/mL (≈ 1 µM) |  |  |
| COc1cccc(C2CC(=O)c3ccccc3N2)c1 (configuration not stated) | 3300 nM | 0.23 µg/mL (≈ 0.908 µM) | 0.32 µg/mL (≈ 1.26 µM) | 0.11 µg/mL (≈ 0.434 µM) | 0.2 µg/mL (≈ 0.79 µM) | 0.12 µg/mL (≈ 0.474 µM) | 0.32 µg/mL (≈ 1.26 µM) |  |  |
| COc1cccc([C@@H]2CC(=O)c3ccccc3N2)c1 | 1200 nM | 0.15 µg/mL (≈ 0.592 µM) | 0.3 µg/mL (≈ 1.18 µM) | 0.12 µg/mL (≈ 0.474 µM) |  | 0.09 µg/mL (≈ 0.355 µM) | 0.15 µg/mL (≈ 0.592 µM) |  |  |
| COc1ccc(C2CC(=O)c3ccccc3N2)cc1 (configuration not stated) | > 40000 nM | > 25 µg/mL | > 25 µg/mL | > 25 µg/mL |  | > 25 µg/mL |  |  |  |
| COc1ccccc1C1CC(=O)c2ccccc2N1 (configuration not stated) | > 40000 nM | 6 µg/mL (≈ 23.7 µM) | 6.5 µg/mL (≈ 25.7 µM) | 1.8 µg/mL (≈ 7.11 µM) | 12.5 µg/mL (≈ 49.3 µM) | 6 µg/mL (≈ 23.7 µM) | 25 µg/mL (≈ 98.7 µM) |  |  |
| O=C1CC(c2cccc(F)c2)Nc2cc3c(cc21)OCO3 (configuration not stated) | 750 nM | 0.012 µg/mL (≈ 0.0421 µM) | 0.032 µg/mL (≈ 0.112 µM) | 0.012 µg/mL (≈ 0.0421 µM) | 0.016 µg/mL (≈ 0.0561 µM) | 0.016 µg/mL (≈ 0.0561 µM) | 0.016 µg/mL (≈ 0.0561 µM) |  | 75% |
| COc1cccc(-c2cc(O)c3cccnc3n2)c1 | 790 nM |  |  |  |  |  |  |  | 24% |
| O=C1C[C@@H](c2ccccc2F)Nc2cc3c(cc21)OCO3 | 560 nM | 0.18 µg/mL (≈ 0.631 µM) | 0.1 µg/mL (≈ 0.351 µM) | 0.08 µg/mL (≈ 0.28 µM) |  | 0.09 µg/mL (≈ 0.315 µM) | 1 µg/mL (≈ 3.51 µM) |  | 51% |
| CC(NC(=O)C(=O)N/N=C1\C[C@@H](c2ccccc2F)Nc2cc3c(cc21)OCO3)c1ccccc1 (some centres not stated) | > 40000 nM | 13 µg/mL (≈ 27.4 µM) | 8.5 µg/mL (≈ 17.9 µM) | 18 µg/mL (≈ 37.9 µM) |  | 2.1 µg/mL (≈ 4.43 µM) | > 25 µg/mL |  |  |
| O=C1CC(c2ccccc2F)Nc2cc3c(cc21)OCO3 (configuration not stated) | 1100 nM | 0.08 µg/mL (≈ 0.28 µM) | 0.06 µg/mL (≈ 0.21 µM) | 0.06 µg/mL (≈ 0.21 µM) | 0.125 µg/mL (≈ 0.438 µM) | 0.13 µg/mL (≈ 0.456 µM) | 1 µg/mL (≈ 3.51 µM) |  |  |
| COc1cccc([C@@H]2C/C(=N\NC(=O)C(=O)NC(C)c3ccccc3)c3ccccc3N2)c1 (some centres not stated) | > 40000 nM | 8 µg/mL (≈ 18.1 µM) | 8 µg/mL (≈ 18.1 µM) | 8 µg/mL (≈ 18.1 µM) |  | 3.8 µg/mL (≈ 8.59 µM) | 25 µg/mL (≈ 56.5 µM) |  |  |
| COc1cccc(-c2cc(O)c3cc(N4CCCC4)ccc3n2)c1 | 490 nM |  |  |  |  |  |  | 65% | 91% |
